Source: PMC6226371 (Journal of medicinal chemistry, 2018)
Read-outs that look alike come from different tables or passages of the source.

Key:
hMC4R [1] = molecular target: T1, hMC4R (Homo sapiens, UniProt P32245); assay type: cell-based
hMC4R [2] = molecular target: T1, hMC4R; assay: PRESTO-Tango β-arrestin2 recruitment assay, HTLA cells transfected with hMC4R; assay type: cell-based
hMC4R [3] = molecular target: T1, hMC4R; assay: AlphaScreen cAMP Schild analysis, inhibition of NDP-MSH agonist stimulation; assay type: cell-based; conditions: antagonism of NDP-MSH, pA2 = −log(Ki)
Procedure, shortened: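 HEK293 cells stably expressing Flag-tagged hMC4R (calcium phosphate transfection, G418 selection), lifted with Versene, 10,000 cells/well in HBSS stimulation buffer (0.5 mM IBMX, 5 mM HEPES, 0.1% BSA, pH 7.4).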

[4] = molecular target: mMC4R-NanoLuc and mMC4R-HaloTag homodimer (Mus musculus, UniProt P56450); assay: NanoBRET ligand-induced response of the mMC4R homodimer; assay type: cell-based
[5] = molecular target: human melanocortin-4 receptor (hMC4R-Flag) (human) (UniProt P32245)
hMC4R [6] = conditions: 1 µM, not significant; cited from earlier work

T1 sequence (P32245 whole entry): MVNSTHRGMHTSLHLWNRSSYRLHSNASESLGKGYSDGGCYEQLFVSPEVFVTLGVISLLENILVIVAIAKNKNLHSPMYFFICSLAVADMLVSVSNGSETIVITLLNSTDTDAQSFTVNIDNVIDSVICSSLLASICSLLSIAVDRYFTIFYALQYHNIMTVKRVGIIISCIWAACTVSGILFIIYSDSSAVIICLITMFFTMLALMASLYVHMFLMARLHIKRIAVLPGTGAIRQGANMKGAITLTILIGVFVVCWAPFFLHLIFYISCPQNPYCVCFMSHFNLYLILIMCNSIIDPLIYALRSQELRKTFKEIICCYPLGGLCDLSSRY
Chain of mMC4R-NanoLuc and mMC4R-HaloTag homodimer (P56450 whole entry): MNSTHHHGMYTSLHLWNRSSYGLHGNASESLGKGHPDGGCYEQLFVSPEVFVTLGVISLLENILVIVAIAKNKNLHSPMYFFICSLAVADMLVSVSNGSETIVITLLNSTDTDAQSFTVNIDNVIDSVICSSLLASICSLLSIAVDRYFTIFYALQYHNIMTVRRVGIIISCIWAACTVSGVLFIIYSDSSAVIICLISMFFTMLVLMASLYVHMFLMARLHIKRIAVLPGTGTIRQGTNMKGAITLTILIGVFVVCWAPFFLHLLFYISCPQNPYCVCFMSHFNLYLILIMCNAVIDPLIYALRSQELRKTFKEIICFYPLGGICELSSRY
Chain of mMC4R-NanoLuc and mMC4R-HaloTag homodimer (P56450 whole entry): as above
Chain of human melanocortin-4 receptor (hMC4R-Flag) (human) (P32245 whole entry): as the sequence (P32245 whole entry) above

In the case of `CC(=O)N[C@@H](Cc1c[nH]cn1)C(=O)N[C@H](Cc1ccc2ccccc2c1)C(=O)N[C@@H](CCCNC(=N)N)C(=O)N[C@@H](Cc1c[nH]c2ccccc12)C(=O)N1CCC[C@H]1C(=O)NCC(=O)N1CCC[C@H]1C(=O)NCC(=O)N1CCC[C@H]1C(=O)NCC(=O)N1CCC[C@H]1C(=O)NCC(=O)N1CCC[C@H]1C(=O)NCC(=O)N1CCC[C@H]1C(=O)NCC(=O)N[C@@H](Cc1c[nH]cn1)C(=O)N[C@H](Cc1ccccc1)C(=O)N[C@@H](CCCNC(=N)N)C(=O)N[C@@H](Cc1c[nH]c2ccccc12)C(N)=O` [CJL-1–63], the “cAMP pharmacology” value (hMC4R [1]; hMC4R) is reported as “single digit nanomolar potent agonists”.
In the case of `CC(=O)NCCCOCCOCCOCCCNC(=O)COCC(=O)N[C@@H](Cc1c[nH]cn1)C(=O)N[C@H](Cc1ccccc1)C(=O)N[C@@H](CCCNC(=N)N)C(=O)N[C@@H](Cc1c[nH]c2ccccc12)C(N)=O` [CJL-1–116], the EC50 (hMC4R [2]) is reported as 140 ± 70 nM, the “fold increase in β-arrestin recruitment potency compared to CJL-1–14” value (hMC4R [2]; hMC4R) is reported as less than 3 fold and the EC50 (hMC4R [1]) is reported as 2 ± 0.3 nM.
With `CC(=O)N[C@@H](Cc1c[nH]cn1)C(=O)N[C@H](Cc1ccc2ccccc2c1)C(=O)N[C@@H](CCCNC(=N)N)C(=O)N[C@@H](Cc1c[nH]c2ccccc12)C(=O)NCCCOCCOCCOCCCNC(=O)COCC(=O)NCCCOCCOCCOCCCNC(=O)COCC(=O)N[C@@H](Cc1c[nH]cn1)C(=O)N[C@H](Cc1ccccc1)C(=O)N[C@@H](CCCNC(=N)N)C(=O)N[C@@H](Cc1c[nH]c2ccccc12)C(N)=O` [CJL-5–74] the “cAMP pharmacology” value (hMC4R [1]; hMC4R) was “single digit nanomolar potent agonists”.
For Ac-His-DNal(2ʹ)-Arg-Trp-NH2 [CJL-1–80], the “β-Arrestin recruitment, % of maximal signal at 10 µM compared to control NDP-MSH maximal signal” value (hMC4R [2]; hMC4R) was 30% at 10 µM, the “β-Arrestin recruitment, % of maximal signal at 10 µM compared to control NDP-MSH maximal signal” value (hMC4R [2]; hMC4R, listed as Ac-His-DNal(2ʹ)-Arg-Trp-NH2) was 30% and the “pA2 (Schild analysis)” value (hMC4R [3]) was 7.82±0.03. The “change in BRET signal from basal levels” value ([4]; 10^−5, 10^−7 and 10^−9 M) was “no significant changes” and the “cAMP signaling, % of maximal signal at 10 µM compared to control NDP-MSH maximal signal” value (hMC4R [1]; hMC4R, at 10 µM) was 50%.
Compound MTII (peptide) has a cAMP signaling EC50 (AlphaScreen, HEK293 cells stably expressing hMC4R) [5] of 0.03 nM.
In the case of NDP-MSH (peptide), the cAMP signaling EC50 (AlphaScreen, HEK293 cells stably expressing hMC4R) [5] is reported as 0.06 nM.
For α-MSH [reference compound], the “reduction in BRET signal compared to basal signal” value ([4]; ligand at 10 µM) is given as 15% and the “decrease of mean BRET signal compared to basal BRET signal” value (hMC4R [6]) is given as “approximately 20%”.
